The source made the active and inactive calls. The rule behind the calls is not given here.
How the values were obtained:
MCF7 = assay: Antiproliferative activity against human MCF7 cells after 72 hrs by MTT assay; assay type: functional, cell-based; details: MCF7, 72 h
Procedure, shortened: (§1)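 HeLa, MCF-7 and A431 cells were kept in minimal essential medium with 10% fetal bovine serum, 1% non-essential amino acids and antibiotic-antimycotic, at 37 °C in humidified 5% CO₂. Cells were seeded at 5000 cells/well, left overnight, then given compound-containing medium. Read-out was MTT colorimetric, with cisplatin as positive control. IC₅₀ came from fitted sigmoidal dose–response curves.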

HeLa [1] = assay: Antiproliferative activity against human HeLa cells after 72 hrs by MTT assay; assay type: functional, cell-based; procedure, shortened: as §1
A-431 = assay: Antiproliferative activity against human A431 cells after 72 hrs by MTT assay; assay type: functional, cell-based; details: A-431, 72 h; procedure, shortened: as §1
HeLa [2] = assay: Cell cycle arrest in human HeLa cells assessed as accumulation at S phase at 3 to 10 uM after 24 hrs by flow cytometry analysis; assay type: functional, cell-based
Procedure, shortened: (§2)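 HeLa cells were treated at […] for 24 or 48 h. Then 200,000 cells per condition were trypsinized, PBS-washed, fixed in cold 70% ethanol for 30 min on ice, washed twice and PI-stained for DNA. 20,000 events were recorded and subG1, G1, S and G2/M percentages computed, with subG1 taken as apoptotic. Values are means of three determinations, tested against control.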

HeLa [3] = assay: Induction of apoptosis in human HeLa cells assessed as nuclear condensation after 24 hrs by Hoechst 33258 staining based fluorescence microscopy; assay type: functional, cell-based
Procedure, shortened: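 Near-confluent HeLa cells were seeded at 5000 cells/well and exposed for 24 h to vehicle or compound at […]. Hoechst 33258 and PI were added at final 5 and 2 µg/mL, then incubated 1 h at 37 °C.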

HeLa [4] = assay: Cellular uptake in human HeLa cells after 24 hrs by fluorescence microscopy; assay type: ADME, cell-based
HeLa [5] = assay: Cell cycle arrest in human HeLa cells assessed as accumulation at G2/M phase at 3 to 10 uM after 24 hrs by flow cytometry; assay type: functional, cell-based; procedure, shortened: as §2
HeLa [6] = assay: Cell cycle arrest in human HeLa cells at 3 to 10 uM after 48 hrs by flow cytometry analysis; assay type: functional, cell-based; procedure, shortened: as §2
HeLa [7] = assay: Cell cycle arrest in human HeLa cells assessed as accumulation at Sub-G1 phase at 3 to 10 uM after 24 hrs by flow cytometry analysis; assay type: functional, cell-based; procedure, shortened: as §2
HeLa [8] = assay: Cell cycle arrest in human HeLa cells assessed as accumulation at G2/M phase after 24 hrs by flow cytometry; assay type: functional, cell-based; procedure, shortened: as §2

SMILES | IC50 (MCF7) | IC50 (HeLa [1]) | IC50 (A-431) | Activity (HeLa [2]) | Activity (HeLa [3]) | Drug uptake (HeLa [4]) | Activity (HeLa [5]) | Activity (HeLa [6]) | Activity (HeLa [7]) | Activity (HeLa [8])
COc1ccc2c(c1)CC[C@H]1[C@@H]3[C@H](n4cc(-c5ccccc5)nn4)CC(=O)[C@@]3(C)CC[C@H]21 | 11.3 µM | 14.9 µM | 4.77 µM |  |  |  |  |  |  | 
CCCc1ccc(-c2cn([C@@H]3C[C@H](O)[C@@]4(C)CC[C@H]5[C@@H](CC[C@H]6C[C@@H](OC(C)=O)CC[C@@]65C)[C@H]34)nn2)cc1 | > 30 µM | 6.52 µM | > 30 µM | Active | Dose-dependent effect | Dose-dependent effect | inactive | Active | Active | 
CC(=O)O[C@H]1CC[C@@]2(C)[C@@H](CC[C@H]3[C@@H]4[C@H](n5cc(-c6ccc(F)cc6)nn5)C[C@H](O)[C@@]4(C)CC[C@@H]32)C1 | > 30 µM | > 30 µM | > 30 µM |  |  |  |  |  |  | 
CCCc1ccc(-c2cn([C@@H]3CC(=O)[C@@]4(C)CC[C@H]5[C@@H](CC[C@H]6C[C@@H](OC(C)=O)CC[C@@]65C)[C@H]34)nn2)cc1 | 8.4 µM | 15 µM | > 30 µM |  |  |  |  |  |  | 
CC(=O)O[C@H]1CC[C@@]2(C)[C@@H](CC[C@H]3[C@@H]4[C@H](n5cc(-c6ccc(C)cc6)nn5)CC(=O)[C@@]4(C)CC[C@@H]32)C1 | 2.68 µM | 10.3 µM | 10.7 µM |  | Dose-dependent effect | Dose-dependent effect |  |  |  | Dose-dependent effect
CC(=O)O[C@H]1CC[C@@]2(C)[C@@H](CC[C@H]3[C@@H]4[C@H](n5cc(-c6ccccc6)nn5)C[C@H](O)[C@@]4(C)CC[C@@H]32)C1 | 19.2 µM | 7.7 µM | 20.7 µM |  | Dose-dependent effect | Dose-dependent effect |  | Active | Active | Dose-dependent effect
CC(=O)O[C@H]1CC[C@@]2(C)[C@@H](CC[C@H]3[C@@H]4[C@H](n5cc(-c6ccc(C)cc6)nn5)C[C@H](O)[C@@]4(C)CC[C@@H]32)C1 | 10.3 µM | 9.4 µM | 22.4 µM |  | Dose-dependent effect | Dose-dependent effect |  | Active | Active | Dose-dependent effect
COc1ccc2c(c1)CC[C@H]1[C@@H]3[C@H](n4cc(-c5ccccc5)nn4)C[C@H](O)[C@@]3(C)CC[C@H]21 | > 30 µM | > 30 µM | 1.7 µM |  |  |  |  |  |  | 
CC(=O)O[C@H]1CC[C@@]2(C)[C@@H](CC[C@H]3[C@@H]4[C@H](n5cc(-c6ccccc6)nn5)CC(=O)[C@@]4(C)CC[C@@H]32)C1 | 1.69 µM | 9.16 µM | 9.69 µM |  | Dose-dependent effect | Dose-dependent effect |  | Active | Active | Dose-dependent effect
CC(=O)O[C@H]1CC[C@@]2(C)[C@@H](CC[C@H]3[C@@H]4[C@H](n5cc(-c6ccc(F)cc6)nn5)CC(=O)[C@@]4(C)CC[C@@H]32)C1 | 3.39 µM | 11 µM | 16 µM |  |  |  |  |  |  | 
